Source: PMC10957407 (Food Chemistry: X, 2024)
Values after ≈ are worked out from the molar mass of the structure shown.

Experiments:
5-3H1 = test: icELISA with mAb 5-3H1; format: binding
6-AT6 = test: icELISA with mAb 6-AT6; format: binding
1-D6 = test: icELISA with mAb 1-D6; format: binding, Balb/c mice
Summary of the method: (§1)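 Ascites-derived mAbs (caprylic acid–ammonium sulfate purified) from female Balb/c mice immunized with hapten–BSA. Plates coated with hapten–OVA in carbonate buffer (0.5 mol L−1, pH 9.6), blocked with 5% skim milk, washed with PBST, and detected with goat anti-mouse IgG-HRP; reaction stopped with 2 mol L−1 H2SO4. Analyte stocks (1 mg/mL, 70% methanol) were diluted in 10% methanol-PBS. IC50 values were fitted, and cross-reactivity was calculated for capsaicinoids, gingerol derivatives and eight other compounds.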

1-G12 = test: icELISA with mAb 1-G12; format: binding, Balb/c mice
Summary of the method: as §1

4-AT4 = test: icELISA with mAb 4-AT4; format: binding
2-LD2 = test: icELISA with mAb 2-LD2; format: binding
5-D8 = test: icELISA with mAb 5-D8; format: binding
3-LD3 = test: icELISA with mAb 3-LD3; format: binding
1-F12 = test: icELISA with mAb 1-F12; format: binding, Balb/c mice
Summary of the method: as §1

With `CCCCC[C@H](O)CC(=O)CCc1ccc(O)c(OC)c1` [Hapten 6-GG, 6-gingerol] the IC50 (5-3H1; coating antigen Hapten 1-OVA) was 38.97 ng/mL (≈ 0.132 µM), the IC50 (5-3H1; coating antigen Hapten 2-OVA) was >4000 ng/mL and the IC50 (5-3H1; coating antigen Hapten 3-OVA) was >4000 ng/mL. The IC50 (5-3H1; coating antigen Hapten 4-OVA) was 1062.82 ng/mL (≈ 3.61 µM), the IC50 (5-3H1; coating antigen Hapten 5-OVA) was 670.41 ng/mL (≈ 2.28 µM) and the IC50 (6-AT6; coating antigen Hapten 1-OVA) was >4000 ng/mL. For the same molecule, the IC50 (6-AT6; coating antigen Hapten 2-OVA) was >4000 ng/mL, the IC50 (6-AT6; coating antigen Hapten 3-OVA) was >4000 ng/mL and the IC50 (6-AT6; coating antigen Hapten 4-OVA) was >4000 ng/mL. The IC50 (6-AT6; coating antigen Hapten 5-OVA) was 425.62 ng/mL (≈ 1.45 µM), the IC50 (6-AT6; coating antigen Hapten 6-OVA) was >4000 ng/mL and the IC50 (1-D6; coating antigen Hapten 1-OVA, mAb 1-D6) was 59.17 ng/mL (≈ 0.201 µM). For the same molecule, the IC50 (1-D6; coating antigen Hapten 2-OVA, mAb 1-D6) was 1147.33 ng/mL (≈ 3.9 µM), the IC50 (1-D6; coating antigen Hapten 3-OVA, mAb 1-D6) was 27.78 ng/mL (≈ 0.0944 µM) and the IC50 (1-D6; coating antigen Hapten 4-OVA, mAb 1-D6) was 297.53 ng/mL (≈ 1.01 µM). For the same molecule, the IC50 (1-D6; coating antigen Hapten 5-OVA, mAb 1-D6) was 132.86 ng/mL (≈ 0.451 µM), the IC50 (1-D6; coating antigen Hapten 6-OVA, mAb 1-D6) was 150.56 ng/mL (≈ 0.511 µM) and the IC50 (1-D6; mAb 1-D6, specific evaluation (Table 1, Fig. 3C)) was 59.17 ng/mL (≈ 0.201 µM). The CR (1-D6; mAb 1-D6, CR%=IC50 6-GG/IC50 test compound x100%) was 100.00%, the IC50 (1-G12; coating antigen Hapten 1-OVA, mAb 1-G12) was 560.59 ng/mL (≈ 1.9 µM) and the IC50 (1-G12; coating antigen Hapten 2-OVA, mAb 1-G12) was >4000 ng/mL. The IC50 (1-G12; coating antigen Hapten 3-OVA, mAb 1-G12) was >4000 ng/mL, the IC50 (1-G12; coating antigen Hapten 4-OVA, mAb 1-G12) was 410.84 ng/mL (≈ 1.4 µM) and the IC50 (1-G12; coating antigen Hapten 5-OVA, mAb 1-G12) was 195.53 ng/mL (≈ 0.664 µM). For the same molecule, the IC50 (1-G12; coating antigen Hapten 6-OVA, mAb 1-G12) was 284.44 ng/mL (≈ 0.966 µM), the IC50 (1-G12; mAb 1-G12, specific evaluation (Table 1, Fig. 3D)) was 560.59 ng/mL (≈ 1.9 µM) and the CR (1-G12; mAb 1-G12, CR%=IC50 6-GG/IC50 test compound x100%) was 100.00%. For the same molecule, the IC50 (4-AT4; coating antigen Hapten 1-OVA) was 4.93 ng/mL (≈ 0.0167 µM), the IC50 (4-AT4; coating antigen Hapten 2-OVA) was >4000 ng/mL and the IC50 (4-AT4; coating antigen Hapten 3-OVA) was >4000 ng/mL. For the same molecule, the IC50 (4-AT4; coating antigen Hapten 4-OVA) was >4000 ng/mL, the IC50 (4-AT4; coating antigen Hapten 5-OVA) was 481.65 ng/mL (≈ 1.64 µM) and the IC50 (2-LD2; coating antigen Hapten 1-OVA) was 24.79 ng/mL (≈ 0.0842 µM). For the same molecule, the IC50 (2-LD2; coating antigen Hapten 2-OVA) was 1436.16 ng/mL (≈ 4.88 µM), the IC50 (2-LD2; coating antigen Hapten 3-OVA) was 1.78 ng/mL (≈ 0.00605 µM) and the IC50 (2-LD2; coating antigen Hapten 4-OVA) was 1.01 ng/mL (≈ 0.00343 µM). For the same molecule, the IC50 (5-D8; coating antigen Hapten 1-OVA) was 23.28 ng/mL (≈ 0.0791 µM), the IC50 (5-D8; coating antigen Hapten 2-OVA) was >4000 ng/mL and the IC50 (5-D8; coating antigen Hapten 3-OVA) was >4000 ng/mL. For the same molecule, the IC50 (5-D8; coating antigen Hapten 4-OVA) was 1030.07 ng/mL (≈ 3.5 µM), the IC50 (5-D8; coating antigen Hapten 5-OVA) was 1036.51 ng/mL (≈ 3.52 µM) and the IC50 (3-LD3; coating antigen Hapten 2-OVA) was 1821.65 ng/mL (≈ 6.19 µM). The IC50 (3-LD3; coating antigen Hapten 3-OVA) was 2182.32 ng/mL (≈ 7.41 µM), the IC50 (3-LD3; coating antigen Hapten 4-OVA) was 271.08 ng/mL (≈ 0.921 µM) and the IC50 (1-F12; coating antigen Hapten 1-OVA, mAb 1-F12) was 506.23 ng/mL (≈ 1.72 µM). For the same molecule, the IC50 (1-F12; coating antigen Hapten 2-OVA, mAb 1-F12) was >4000 ng/mL, the IC50 (1-F12; coating antigen Hapten 3-OVA, mAb 1-F12) was >4000 ng/mL and the IC50 (1-F12; coating antigen Hapten 4-OVA, mAb 1-F12) was 401.26 ng/mL (≈ 1.36 µM). For the same molecule, the IC50 (1-F12; coating antigen Hapten 5-OVA, mAb 1-F12 (optimal combination)) was 122.83 ng/mL, the IC50 (1-F12; coating antigen Hapten 6-OVA, mAb 1-F12) was 631.69 ng/mL (≈ 2.15 µM) and the IC50 (1-F12; mAb 1-F12, specific evaluation (Table 1, Fig. 3B)) was 506.23 ng/mL (≈ 1.72 µM). For the same molecule, the CR (1-F12; mAb 1-F12, CR%=IC50 6-GG/IC50 test compound x100%) was 100.00%.
